Source: PubChem (Broad Institute)
This is a sample that favours compounds with a hit; in the whole collection about 5.8% have one here.
IDH1 mut inh: blocks human IDH1 R132H reductase activity; O75874; diaphorase/resazurin fluorescence, 60 min; inhibition, % at 10 µM; 70,000 tested, 0.18% active; AID 624101; in the data active = inhibition above about 34%; inconclusive = no clear call, values can overlap the other calls; inactive = below about 11%
Target sequence (O75874 whole entry R132H): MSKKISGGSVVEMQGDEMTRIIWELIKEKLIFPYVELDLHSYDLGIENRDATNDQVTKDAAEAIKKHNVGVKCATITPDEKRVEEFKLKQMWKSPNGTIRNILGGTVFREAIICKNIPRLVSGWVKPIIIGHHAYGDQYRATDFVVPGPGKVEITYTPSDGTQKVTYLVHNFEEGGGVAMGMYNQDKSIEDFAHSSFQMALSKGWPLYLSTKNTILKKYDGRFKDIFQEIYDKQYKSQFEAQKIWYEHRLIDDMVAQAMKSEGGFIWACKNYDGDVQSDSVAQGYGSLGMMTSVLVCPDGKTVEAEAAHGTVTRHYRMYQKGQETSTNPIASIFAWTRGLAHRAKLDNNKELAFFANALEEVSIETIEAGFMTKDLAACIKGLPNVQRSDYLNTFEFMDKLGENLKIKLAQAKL
Pf Dd2 growth: blocks growth of Plasmodium falciparum Dd2 parasites; 94,000 tested, 2.3% active; activity change, % at 10 µM; P. falciparum Dd2 growth, SYBR Green, 72 h; active compounds read low; in the data active = activity change below about -80%; inconclusive = no clear call, values can overlap the other calls
GASC1 inh: blocks human GASC-1 (KDM4C) demethylase activity; Q9H3R0; GST-KDM4C 2-372, H3K9me3 peptide, LANCE TR-FRET; inhibition, % at 12.5 µM; 96,000 tested, 0.15% active; AID 720574;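 active = mean replicate inhibition above about 25%, with at least 55% of replicates also reaching it, limit read from the data, passing the limit was not always enough; inconclusive = only one of those two conditions met; inactive = neither condition met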
Target sequence (Q9H3R0 2-372 limits assumed): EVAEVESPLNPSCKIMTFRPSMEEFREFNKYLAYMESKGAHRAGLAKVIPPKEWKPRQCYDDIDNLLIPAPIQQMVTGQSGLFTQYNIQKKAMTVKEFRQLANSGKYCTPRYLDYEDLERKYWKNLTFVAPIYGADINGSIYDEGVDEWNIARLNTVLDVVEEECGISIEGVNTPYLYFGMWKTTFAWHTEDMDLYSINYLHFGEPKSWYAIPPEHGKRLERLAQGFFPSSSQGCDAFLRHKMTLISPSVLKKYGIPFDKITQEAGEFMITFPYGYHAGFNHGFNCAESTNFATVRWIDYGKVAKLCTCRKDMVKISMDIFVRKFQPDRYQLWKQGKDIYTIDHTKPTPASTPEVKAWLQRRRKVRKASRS
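System: N-terminal GST-fused human GASC-1 (KDM4C) fragment, residues 2-372; amount: enzyme final amount 10 nM; incubation: reaction 30 min RT, detection step 1 h RT; medium: HEPES buffer, pH 7.5, plus ascorbate; technique: LANCE TR-FRET, Eu antibody, ULight-streptavidin, EDTA, ex 340 nm, em 618/671 nm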
T cruzi growth-1: blocks T. cruzi growth in NIH3T3 culture; T. cruzi beta-gal in NIH3T3, GalScreen luminescence, 90 h; inhibition, % at 8.34 µM; 77,000 tested, 5.9% active; AID 624255;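 active = mean inhibition above about 93%, with at least 55% of replicates each passing it, limit read from the data, passing the limit was not always enough; inconclusive = only one of those two conditions holds; inactive = neither condition holds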
T cruzi growth-2: blocks T. cruzi growth in NIH3T3 host cells; shares compounds with T cruzi growth-1; T. cruzi beta-gal in NIH3T3, GalScreen luminescence, 90 h; inhibition, % at 8.35 µM; 5,600 tested, 72% active; AID 651739;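 active = mean replicate inhibition above about 95% and at least 55% of replicates individually reaching it, limit read from the data; inconclusive = only one of the two criteria is met; inactive = neither criterion is met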
T cruzi growth-3: Trypanosoma cruzi proliferation inhibition; shares compounds with T cruzi growth-1; T. cruzi beta-gal in NIH3T3, GalScreen luminescence, 90 h; inhibition, % at 2.09 µM; 5,600 tested, 21% active;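 active = mean inhibition above about 95%, with at least 55% of replicates also reaching it, limit read from the data; inconclusive = meets just one of the two conditions; inactive = meets neither condition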
3T3 cytotox: cytotoxicity in mouse NIH/3T3 fibroblasts. shares compounds with T cruzi growth-1. NIH/3T3 viability, CellTiter-Glo ATP luminescence, 90 h. cytotoxicity (signal decrease), % at 8.35 µM. 5,600 tested, 14% active;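 active = mean signal decrease across replicates above about 35% based on untreated-well scatter, with enough replicates individually passing, limit read from the data; inconclusive = no rule stated though some were filed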
3T3 cytotox 2: NIH/3T3 (mouse) viability loss; inhibition, % at 24.9 µM; NIH/3T3 viability, CellTiter-Glo ATP luminescence, 90 h; shares compounds with T cruzi growth-1; 5,600 tested, 56% active;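 active = mean loss of cell viability signal at or above a set limit, and enough replicates individually reaching it; inconclusive = meets only the mean limit or only the replicate share; inactive = meets neither condition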
Each line names hits and unclear results; the compound was inactive in the other large screens (follow-up assays come after a bar, where shown).

CN(C)C(=O)c1ccc(-c2ccc([C@H]3[C@H](CO)N4CCCCN(C(=O)C5CC5)C[C@@H]34)cc2)cc1	T cruzi growth-1 inconclusive (no result: IDH1 mut inh) | T cruzi growth-2 100 | T cruzi growth-3 inactive | 3T3 cytotox inactive | 3T3 cytotox 2 inactive
C[C@@H]1CN([C@@H](C)CO)S(=O)(=O)c2ccc(C#CCN(C)C)cc2O[C@H]1CN(C)Cc1cccnc1	T cruzi growth-1 98 | T cruzi growth-2 108 | T cruzi growth-3 103 | 3T3 cytotox inactive | 3T3 cytotox 2 43
C/C=C/c1ccc2c(c1)O[C@H](CN(C)C(=O)Nc1ccc(C(F)(F)F)cc1)[C@H](C)CN([C@H](C)CO)S2(=O)=O	T cruzi growth-1 100 | T cruzi growth-2 96 | T cruzi growth-3 inactive | 3T3 cytotox 38 | 3T3 cytotox 2 90
NC(=O)C(Cc1ccccc1)NS(=O)(=O)c1ccc2oc3ccccc3c2c1 (stereo not given)	none (no result: Pf Dd2 growth, GASC1 inh, T cruzi growth-1)
Cc1noc(C)c1NC(=O)N(C)C[C@@H]1Oc2c(NS(=O)(=O)c3c(C)noc3C)cccc2C(=O)N([C@@H](C)CO)C[C@@H]1C	none (no result: IDH1 mut inh)
COc1ccc(-c2cc(C(F)(F)F)nc(SCC(=O)Nc3ccc(C)cc3)n2)cc1	none (no result: Pf Dd2 growth, GASC1 inh, T cruzi growth-1)
C[C@@H]1CCCCO[C@H](CN(C)C(=O)Nc2ccc(C(F)(F)F)cc2)[C@@H](C)CN([C@H](C)CO)C(=O)c2cc(NS(=O)(=O)c3ccc(Cl)cc3)ccc2O1	T cruzi growth-1 104 | T cruzi growth-2 99 | T cruzi growth-3 inactive | 3T3 cytotox inactive | 3T3 cytotox 2 inactive
COc1ccc(-c2ccc3c(c2)[C@@H]2[C@@H](CCN2C(=O)C2CC2)[C@@H](CO)N3C)cc1	T cruzi growth-1 101.5 (no result: IDH1 mut inh) | T cruzi growth-2 107.3 | T cruzi growth-3 108.6 | 3T3 cytotox inactive | 3T3 cytotox 2 50.0
N#C[C@H]1[C@H](c2ccc(C#CCC3CCCC3)cc2)[C@@H](CO)N1C(=O)c1ccccn1	T cruzi growth-1 97 (no result: IDH1 mut inh) | T cruzi growth-2 95 | T cruzi growth-3 111 | 3T3 cytotox inactive | 3T3 cytotox 2 104
COc1ccc(OC)c(NC(=O)CSc2nnc(-c3ccccc3)n2C)c1	none (no result: Pf Dd2 growth, GASC1 inh, T cruzi growth-1)
C[C@H](CO)N1C[C@H](C)[C@@H](CN(C)Cc2ccc(Cl)c(Cl)c2)Oc2ccc(NC(=O)Nc3cccc4ccccc34)cc2C1=O	none (no result: IDH1 mut inh)
O=C1c2ccccc2C(=O)N1Cc1cc(NS(=O)(=O)c2ccccc2)ccc1Cl	none (no result: Pf Dd2 growth, GASC1 inh, T cruzi growth-1)
N#C[C@@H]1[C@H](c2ccc(C3=CCCCC3)cc2)[C@@H](CO)N1S(=O)(=O)c1ccccc1	none (no result: IDH1 mut inh)
C[C@@H]1CCCCO[C@@H](CN(C)CC2CC2)[C@@H](C)CN([C@H](C)CO)C(=O)c2cc(NC(=O)Nc3ccccc3)ccc2O1	Pf Dd2 growth -83.9, T cruzi growth-1 96.7 (no result: IDH1 mut inh) | T cruzi growth-2 inactive | T cruzi growth-3 inactive | 3T3 cytotox inactive | 3T3 cytotox 2 inactive
CC(C)C#Cc1ccc([C@@H]2[C@@H](CO)N3CCCCN(C(=O)NC(C)C)C[C@@H]23)cc1	none (no result: IDH1 mut inh)
C[C@H](CO)N1C[C@H](C)[C@@H](CN(C)C(=O)Nc2ccc(C(F)(F)F)cc2)OCCCC[C@H](C)Oc2ccc(NS(=O)(=O)c3ccccc3)cc2C1=O	T cruzi growth-1 inconclusive (no result: IDH1 mut inh) | T cruzi growth-2 114 | T cruzi growth-3 inactive | 3T3 cytotox inactive | 3T3 cytotox 2 inactive
COc1ccc(NC(=O)Nc2ccc3c(c2)C(=O)N([C@H](C)CO)C[C@@H](C)[C@@H](CN(C)C(=O)Nc2ccc(OC)cc2)OCCCC[C@@H](C)O3)cc1	none (no result: T cruzi growth-1)
COc1ccc(S(=O)(=O)N(C)C[C@H]2Oc3cc(-c4cccc(F)c4)ccc3S(=O)(=O)N([C@H](C)CO)C[C@H]2C)cc1	none (no result: T cruzi growth-1)
O=S(=O)(c1ccc(F)cc1)N1C[C@@H]2[C@H](c3ccccc31)[C@H](CO)N2Cc1ccc2c(c1)OCO2	T cruzi growth-1 100.8 (no result: IDH1 mut inh) | T cruzi growth-2 106.9 | T cruzi growth-3 inactive | 3T3 cytotox inactive | 3T3 cytotox 2 inactive
C[C@H](CO)N1C[C@H](C)[C@H](CN(C)C(=O)Nc2ccccc2)Oc2c(NC(=O)Nc3cccc4ccccc34)cccc2C1=O	T cruzi growth-1 110 | T cruzi growth-2 107 | T cruzi growth-3 inactive | 3T3 cytotox inactive | 3T3 cytotox 2 41
CC(C)C#Cc1ccc([C@@H]2[C@@H](CO)N3CCCCN(C(=O)c4ccc5c(c4)OCO5)C[C@@H]23)cc1	none (no result: IDH1 mut inh)
COc1ccc(CN(C)C[C@H]2OCCCC[C@@H](C)Oc3ccc(NS(=O)(=O)c4ccc(OC)cc4)cc3C(=O)N([C@@H](C)CO)C[C@H]2C)cc1	none
Cc1noc(C)c1NC(=O)Nc1ccc2c(c1)C(=O)N(C)[C@@H]1CC[C@@H](CC(=O)N[C@H]3CCN(Cc4ccccc4)C3)O[C@@H]1CO2	T cruzi growth-1 106.9 (no result: IDH1 mut inh) | T cruzi growth-2 inactive | T cruzi growth-3 inactive | 3T3 cytotox inactive | 3T3 cytotox 2 inactive
C[C@@H]1CN([C@H](C)CO)C(=O)c2cc(C#CCN(C)C)cnc2O[C@H]1CN(C)Cc1ccccc1	none (no result: GASC1 inh)
CO[C@H]1CN(C)C(=O)c2cc(NC(=O)c3ccc(Oc4ccccc4)cc3)ccc2OC[C@@H](C)NC[C@H]1C	none
Cc1ccc(S(=O)(=O)N(C)C[C@H]2Oc3cc(-c4cccc(F)c4)ccc3S(=O)(=O)N([C@H](C)CO)C[C@H]2C)cc1	T cruzi growth-1 121 | T cruzi growth-2 102 | T cruzi growth-3 inactive | 3T3 cytotox inactive | 3T3 cytotox 2 43
Cc1cccc(-c2ccc([C@H]3[C@@H](CO)N4CCCCN(CCC(F)(F)F)C[C@H]34)cc2)c1	Pf Dd2 growth -85, T cruzi growth-1 105 (no result: IDH1 mut inh) | T cruzi growth-2 100 | T cruzi growth-3 102 | 3T3 cytotox inactive | 3T3 cytotox 2 105
C[C@@H]1CCCCO[C@@H](CN(C)Cc2ccccc2)[C@H](C)CN([C@H](C)CO)C(=O)c2cc(NS(=O)(=O)c3ccc(Cl)cc3)ccc2O1	none (no result: IDH1 mut inh)
C[C@H]1CN([C@@H](C)CO)C(=O)c2cc(C#CCN(C)C)cnc2O[C@H]1CN(C)Cc1ccc(-c2ccccc2)cc1	none (no result: IDH1 mut inh, Pf Dd2 growth)
C[C@@H]1CN([C@@H](C)CO)S(=O)(=O)c2ccc(C#CC3CC3)cc2O[C@H]1CN(C)Cc1ccccc1F	T cruzi growth-1 101 | T cruzi growth-2 95 | T cruzi growth-3 109 | 3T3 cytotox 60 | 3T3 cytotox 2 106
O=C(CN1C(=O)c2ccccc2S1(=O)=O)Nc1cc(C(F)(F)F)ccc1Cl	none (no result: Pf Dd2 growth, GASC1 inh, T cruzi growth-1)
C[C@H](CO)N1C[C@H](C)[C@@H](CN(C)C(=O)Nc2cccc3ccccc23)OCCCC[C@H](C)Oc2ccc(NC(=O)c3ccccc3)cc2C1=O	none (no result: IDH1 mut inh)
COc1ccc(S(=O)(=O)Nc2ccc3c(c2)C(=O)N([C@H](C)CO)C[C@H](C)[C@H](CN(C)S(=O)(=O)c2ccc(Cl)cc2)OCCCC[C@H](C)O3)cc1	T cruzi growth-1 inconclusive | T cruzi growth-2 103 | T cruzi growth-3 107 | 3T3 cytotox inactive | 3T3 cytotox 2 inactive
